Compound activity as filed in PubChem BioAssay.
PKA-R1A activ: activators of PKA-R1A complex | AID 504707 | P00514+P68181 | activation, % at 11.4 µM | PKA-R1A dissociation, Cy5-IP20 fluorescence polarization; scaled: DMSO 0%, 113 µM cGMP 100% | 340,000 tested, 0.083% active;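 active means percent activation above the mean of all tested compounds plus 3 SD, cut at about 19% in these data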;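 further: higher means more PKAc released from R1A so a rise in polarization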
PKA-R2B act: activates the human PKA-R2B holoenzyme complex; P22694+P31323; PKA-R2B holoenzyme dissociation, Cy5-IP20 fluorescence polarization; R2B truncated from residue 108, S112A mutant; 0% DMSO only, 100% 113 µM cGMP; activation, % at 11.4 µM; 340,000 tested, 0.079% active; AID 504700;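 active means activation above a cutoff set at the mean over all compounds plus 3 SD, cut at about 18% in these data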;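 further: higher means more holoenzyme dissociation and a rise in polarization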
Target sequence (P31323 whole entry, looked up, other chains not shown, the tested form may be a part): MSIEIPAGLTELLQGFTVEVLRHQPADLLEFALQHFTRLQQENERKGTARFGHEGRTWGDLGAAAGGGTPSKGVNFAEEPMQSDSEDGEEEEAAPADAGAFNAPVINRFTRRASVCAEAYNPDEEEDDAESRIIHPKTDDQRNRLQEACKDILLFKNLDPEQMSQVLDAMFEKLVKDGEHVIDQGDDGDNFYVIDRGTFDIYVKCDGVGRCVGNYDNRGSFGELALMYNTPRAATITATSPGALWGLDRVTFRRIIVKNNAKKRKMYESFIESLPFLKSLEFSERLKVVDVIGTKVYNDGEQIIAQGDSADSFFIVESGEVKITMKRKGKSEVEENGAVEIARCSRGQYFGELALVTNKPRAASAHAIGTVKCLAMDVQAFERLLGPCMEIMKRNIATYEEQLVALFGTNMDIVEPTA
Vif inh: inhibitors of HIV Vif | HEK293T cells, Vif self-association by quenched fluorescence, imaging, 24 h | inhibition, % at 7.49 µM | 340,000 tested, 0.35% active | AID 602346; in the data active means inhibition above about 50%, passing the limit was not always enough
SR-BI DiI-HDL act: activators of SR-BI mediated HDL lipid uptake | activation, % at 12.5 µM | 320,000 tested, 0.096% active | CHO ldlA[mSR-BI] cells, DiI-HDL uptake fluorescence, 3 h; 100 = double the neutral-control signal;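 active means mean replicate activation of at least 60% and every replicate at or above 60%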
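system = CHO ldlA[mSR-BI] cells, LDL receptor-null, SR-BI overexpressing | medium = Ham's F12 with 0.5% BSA, HEPES 25 mM, pH 7.4 | probe or stimulus = DiI-HDL 10 µg/mL | compound dosing = single-point compound dose | incubation = compound exposure 3 h, 37 °C | technique = DiI fluorescence, bottom read | read-out = cell-associated DiI fluorescence as measure of HDL uptake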
SR-BI DiI inh: inhibitors of mouse SR-BI mediated HDL lipid uptake | Q61009 | ldlA[mSR-BI] CHO cells, DiI-HDL uptake fluorescence, 3 h | inhibition, % at 12.5 µM | 320,000 tested, 0.96% active | AID 488896;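 active means mean replicate inhibition of at least 70% and a set share of replicates each scoring 70 or more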
Hits are given with their value; 0 = inactive; - = no result given. Most compounds without a hit are left out; they make up all but 1.4% or so of the library.

SMILES	PKA-R1A activ	PKA-R2B act	Vif inh	SR-BI DiI-HDL act	SR-BI DiI inh
CC1=C(/C=C/C(C)=N\NC(=O)c2ccncc2)C(C)(C)CCC1	0	0	0	0	87
COc1ccccc1CCC(=O)Nc1ccc2c(c1)CN(Cc1ccc(CO)o1)CC2	0	0	0	0	76.9
CCOc1ccc(NC(=O)CN2CCN(CC(=O)Nc3ccc(F)cc3)CC2)cc1	0	0	0	0	0
Cc1nc2c(OCc3ccc(C(F)(F)F)cc3)cccn2c1N(C)CC1CC1	-	-	0	-	-
COc1c(C)cc(C(=O)C2CCCN(C(=O)/C=C/c3ccccn3)C2)cc1C (centres undefined)	0	0	0	-	-
C/C(=N\NC(=O)c1ccc(CN2CCOCC2)cc1)c1ccc([N+](=O)[O-])cc1	0	0	0	0	71.0
COc1ccc(C(CC(=O)O)NC(=O)c2ccccc2[N+](=O)[O-])cc1 (centres undefined)	0	0	0	-	-
Cc1nn(CCCC(=O)Nc2nccs2)c(C)c1[N+](=O)[O-]	0	0	0	0	0
Cc1cc2cc3c(cc2nc1SCC(=O)OC(C)C)OCO3	0	0	-	0	78
Cc1ccsc1C(=O)OCc1nc2ccsc2c(=O)[nH]1	0	0	0	0	0
CC1(C)C2CCC13CS(=O)(=O)N[C@@H]3C2 (some centres undefined)	0	0	0	118	0
CCOC(=O)c1cccc(NC(=O)/C=C/c2cccc([N+](=O)[O-])c2)c1	0	0	0	0	72.8
N#Cc1c(SCc2ccccc2)nc(N2CCOCC2)c2c1CCCC2	0	0	0	-	-
COc1ccc(CCNC(=O)CN2C(=O)NC3(CCCCC3C)C2=O)cc1 (centres undefined)	0	0	0	0	0
CCN1C(=O)/C(=C2/Sc3ccc(OC)cc3N2C)SC1=Nc1cccc(O)c1	0	0	0	0	94
COc1c(/C=N/NC(=O)c2ccncc2)c(CCN(C)C(C)=O)cc2c1OCO2	0	0	0	145	0
COc1cccc(CNCc2ccccc2Br)c1OC	0	0	0	0	0
Oc1ccc2ccccc2c1C=Nc1ccccc1Br	0	0	0	0	0
CC(=O)N/N=C/c1c(C)[nH]n(-c2ccccc2)c1=O	0	0	0	0	0
COc1ccc(NC(=S)NNc2ccc([N+](=O)[O-])cc2S(=O)(=O)Nc2ccc(C)cc2C)cc1	0	0	0	0	77
COc1ccc(N2CCN(CC(=O)Nc3c(C)cccc3C)CC2)cc1	0	0	-	-	-
COC(=O)c1cn(C(=O)c2ccc3c(c2)OCO3)c2ccccc12	0	0	0	-	-
CC1(C)C(=O)NCCN1C(=O)CC1C(=O)NCCN1Cc1cccc(C(F)(F)F)c1 (centres undefined)	0	0	0	0	0
COc1ccc(OC)c(-c2cc(C(=O)NCc3ccco3)no2)c1	0	0	0	0	80.6
COc1ccc(/C=C/C(O)=C(\C#N)c2nnc(N3CCOCC3)n2-c2ccccc2)cc1OC	0	0	0	0	75
SMILES	PKA-R1A activ	PKA-R2B act	Vif inh	SR-BI DiI-HDL act	SR-BI DiI inh
O=C(N/N=C/c1cc(Br)cc(Br)c1O)c1cccc(N2CCCC2=O)c1	0	0	0	0	131.5
Oc1ccccc1N=Cc1c(O)ccc2ccccc12	0	0	-	0	80
C=CCOC(=O)C1=C[C@@H](c2ccc(Br)cc2)C[C@@H](OCCCCO)O1	0	0	51	0	0
CC(=O)NC(c1ccccc1)c1nc(-c2cnc3ccccc3c2)cs1 (centres undefined)	-	-	0	-	-
COC(=O)c1cc(OC)c(OC)cc1NC(=O)c1cccc(OC)c1OC	0	0	0	0	71.6
C[C@H]1Cn2cnc(C(=O)Nc3ccccc3)c2C(=O)N1	0	0	0	-	-
Cn1ncc(Br)c1C(=O)NC1C2CC3CC(C2)CC1C3 (centres undefined)	0	0	0	0	0
CC1(C)CC(=O)C2=C(C1)Nc1ccccc1N(C(=O)C1CC1)C2c1ccco1 (centres undefined)	0	0	52	0	0
Cc1ccc(-c2[nH]c3ccccc3c2SCCNC(=O)c2cc3ccccc3oc2=O)cc1	0	0	0	0	0
O=C(Nc1ccc([N+](=O)[O-])cc1)Nc1ccc2c(c1)OCCO2	0	0	0	0	0
O=C(CCn1c(=S)oc2ccccc21)Nc1ccccc1Br	0	0	0	0	0
CC(O)CC(=O)O (centres undefined)	0	0	0	0	0
Cn1c(=O)cc(OCCCC(=O)NCc2ccco2)c2ccccc21	0	0	0	0	0
O=C(N/N=C/c1cc2c(cc1Cl)OCO2)c1ccncc1	0	0	0	0	0
CC(C)(C)C1CCC2(CC1)C(Nc1cccc(C(F)(F)F)c1)=NC(=S)N2CC#N (centres undefined)	0	0	0	151.8	0
O=C(Nc1ccc(C(=O)O)cc1)/C(=C\c1ccco1)NC(=O)c1ccc(Br)o1	0	0	0	-	-
COC(=O)C1=C(C(=O)OC)SC(=C2C(=S)C(C)(C)N(C(=O)C3CC3)c3ccccc32)S1	0	0	0	0	97
COc1ccccc1-c1cnc(C(O)c2ccc(C(C)(C)C)cc2)[nH]1 (centres undefined)	-	-	0	-	-
O=C(Nc1ccccc1)c1cc(C2COCCN2C(=O)c2cccs2)on1 (centres undefined)	-	-	0	-	-
O=C(COc1ccc(Cl)cc1)NNC(=O)c1ccc2c(=O)n3c(nc2c1)CCC3	0	0	0	0	0
Cc1ccc(OCCNC(=O)c2cc(C(=O)NCCOc3ccc(C)cc3)cc([N+](=O)[O-])c2)cc1	0	0	0	0	71.5
COc1ccc(C=CC(=O)c2ccc(OCc3ccccc3)c(OC)c2)cc1OC	0	0	0	-	-
Cc1cccc2c1-c1sc(C(=O)Nc3cccc([N+](=O)[O-])c3C)cc1CO2	0	0	0	0	73
CC(C)C(=O)Nc1ccccc1-c1nc2ccccc2[nH]c1=O	0	0	0	0	0
CCCc1c(C(=O)N/N=C/c2ccccc2OCc2ccc(F)cc2)nnn1-c1nonc1N	0	0	0	0	85
SMILES	PKA-R1A activ	PKA-R2B act	Vif inh	SR-BI DiI-HDL act	SR-BI DiI inh
CCn1c(SCC(=O)c2ccc3c(c2)Cc2ccccc2-3)nnc1-c1ccc(N)cc1	0	0	0	0	77
CC(C)Nc1nc(Nc2ccccc2Cl)c2sccc2n1	-	-	0	-	-
O=C(N/N=C/c1ccccc1O)c1ccc2c(c1)OCO2	0	0	0	0	81
COc1ccc(-c2coc3cc(OC)ccc3c2=O)cc1	0	0	0	0	0
CCCC(=O)N1c2ccccc2C(=C2SC(C(=O)OC)=C(C(=O)OC)S2)C(=S)C1(C)C	0	0	0	0	82
Cc1nc(SCc2ccc(Br)cc2)[nH]c(=O)c1C	0	0	51.7	0	0
Clc1cccc(-c2cc3nc4c(c(N5CCN(c6cnccn6)CC5)n3n2)CCCC4)c1	0	0	0	-	-
